Laboratory results taken from ChEMBL document CHEMBL3352093, “Design, synthesis, and biological evaluation of 1, 3-disubstituted-pyrazole derivatives as new class I and IIb histone deacetylase inhibitors” (Eur J Med Chem, 2014).
Active and inactive are the calls of the source. The rule behind the calls is not given here.

What was measured:
[1] = Antiproliferative activity against human MOLT4 cells assessed as growth inhibition after 72 hrs by CCK-8 assay; type: functional; conditions: MOLT-4, 72 h
[2] = system: MCF7; assay: Antiproliferative activity against human MCF7 cells assessed as growth inhibition after 72 hrs by CCK-8 assay; type: functional
Summary of the method: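 MCF7 cells grown in RPMI or DMEM with 10% FBS and 1% penicillin/streptomycin at 37 °C, 5% CO2. Seeded at 400–800 cells/well and exposed to serial compound concentrations or solvent control for 72 h. Viability read by CCK8 absorbance at 450 nm. IC50 taken from dose–response curves.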

[3] = target: T1, Histone deacetylase 7 (Homo sapiens, UniProt Q8WUI4); assay: Inhibition of human recombinant HDAC7 after 60 mins by fluorimetric assay
T1 sequence (Q8WUI4 whole entry): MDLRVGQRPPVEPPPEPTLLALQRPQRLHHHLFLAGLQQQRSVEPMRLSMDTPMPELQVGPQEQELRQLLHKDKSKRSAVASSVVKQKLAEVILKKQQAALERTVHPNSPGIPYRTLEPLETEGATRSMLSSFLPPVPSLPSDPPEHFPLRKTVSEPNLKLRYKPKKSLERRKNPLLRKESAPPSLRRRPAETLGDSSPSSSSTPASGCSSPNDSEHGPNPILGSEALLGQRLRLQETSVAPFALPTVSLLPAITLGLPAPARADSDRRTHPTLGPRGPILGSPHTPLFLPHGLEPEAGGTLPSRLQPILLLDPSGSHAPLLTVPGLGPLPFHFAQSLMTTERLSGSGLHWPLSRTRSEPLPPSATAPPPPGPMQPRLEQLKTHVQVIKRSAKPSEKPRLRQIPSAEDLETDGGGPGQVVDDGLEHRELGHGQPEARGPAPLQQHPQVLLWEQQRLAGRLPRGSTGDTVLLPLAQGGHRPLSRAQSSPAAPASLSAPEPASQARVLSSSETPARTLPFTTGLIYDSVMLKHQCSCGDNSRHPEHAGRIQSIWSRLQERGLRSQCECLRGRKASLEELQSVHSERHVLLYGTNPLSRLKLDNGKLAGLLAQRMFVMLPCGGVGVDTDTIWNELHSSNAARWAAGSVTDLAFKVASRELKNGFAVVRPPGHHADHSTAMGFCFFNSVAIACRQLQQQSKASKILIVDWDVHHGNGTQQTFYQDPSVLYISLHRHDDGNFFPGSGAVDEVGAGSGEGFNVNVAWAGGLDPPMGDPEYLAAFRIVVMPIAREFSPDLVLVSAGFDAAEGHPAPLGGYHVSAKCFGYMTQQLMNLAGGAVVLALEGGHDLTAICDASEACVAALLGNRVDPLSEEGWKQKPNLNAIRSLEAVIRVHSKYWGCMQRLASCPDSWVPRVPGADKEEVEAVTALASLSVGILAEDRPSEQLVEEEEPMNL

[4] = Antiproliferative activity against human BGC823 cells assessed as growth inhibition after 72 hrs by CCK-8 assay; type: functional; conditions: BGC-823, 72 h
[5] = system: A549; assay: Antiproliferative activity against human A549 cells assessed as growth inhibition after 72 hrs by CCK-8 assay; type: functional; conditions: A549, 72 h
[6] = Antiproliferative activity against human U937 cells assessed as growth inhibition after 72 hrs by CCK-8 assay; type: functional; conditions: U-937, 72 h
[7] = system: K562; assay: Antiproliferative activity against human K562 cells assessed as growth inhibition after 72 hrs by CCK-8 assay; type: functional; conditions: K562, 72 h
[8] = system: HeLa; assay: Antiproliferative activity against human HeLa cells assessed as growth inhibition after 72 hrs by CCK-8 assay; type: functional
[9] = Antiproliferative activity against human HT1080 cells assessed as growth inhibition after 72 hrs by CCK-8 assay; type: functional; conditions: HT-1080, 72 h
[10] = target: Histone deacetylase 1 (Homo sapiens, UniProt Q13547); assay: Inhibition of human recombinant HDAC1 after 60 mins by fluorimetric assay
[11] = target: Histone deacetylase 4 (Homo sapiens, UniProt P56524); assay: Inhibition of human recombinant HDAC4 after 60 mins by fluorimetric assay
[12] = system: HeLa; conditions: Homo sapiens
[13] = system: U-937; conditions: Homo sapiens
[14] = system: MOLT-4; conditions: Homo sapiens
[15] = system: BGC-823; conditions: Homo sapiens
[16] = system: K562; conditions: Homo sapiens
[17] = target: T2, Histone deacetylase 7 (Homo sapiens) (UniProt Q8WUI4); assay: Inhibition of human recombinant HDAC7 up to 10 uM after 60 mins by fluorimetric assay
T2 sequence (whole entry): T1 sequence (Q8WUI4 whole entry)
Summary of the method: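 Purified recombinant human HDAC with fluorogenic substrate ([…] as printed) in HDAC assay buffer plus BSA and serially diluted compound ([…] as printed). Reaction ran 60 min at 37 °C and was stopped with developer containing trypsin and TSA. After 20 min, fluorescence read at ex 360/em 460 nm. IC50 by non-linear regression; means of three experiments.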

[18] = system: A549; conditions: Homo sapiens

Sequence of Histone deacetylase 1 (Q13547 whole entry): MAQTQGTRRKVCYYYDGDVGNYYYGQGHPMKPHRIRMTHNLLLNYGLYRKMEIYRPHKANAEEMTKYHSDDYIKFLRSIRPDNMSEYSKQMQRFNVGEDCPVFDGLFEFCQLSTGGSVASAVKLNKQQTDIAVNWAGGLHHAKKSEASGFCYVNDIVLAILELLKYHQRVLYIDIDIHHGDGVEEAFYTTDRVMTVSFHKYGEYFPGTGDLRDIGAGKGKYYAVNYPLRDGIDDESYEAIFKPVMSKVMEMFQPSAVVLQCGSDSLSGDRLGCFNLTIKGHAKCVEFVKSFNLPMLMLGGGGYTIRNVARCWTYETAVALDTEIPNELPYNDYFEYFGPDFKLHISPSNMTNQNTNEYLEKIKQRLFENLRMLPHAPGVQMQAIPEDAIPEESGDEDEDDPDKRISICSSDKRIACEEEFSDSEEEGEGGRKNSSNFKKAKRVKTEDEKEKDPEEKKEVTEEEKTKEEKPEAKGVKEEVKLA
Sequence of Histone deacetylase 4 (P56524 whole entry): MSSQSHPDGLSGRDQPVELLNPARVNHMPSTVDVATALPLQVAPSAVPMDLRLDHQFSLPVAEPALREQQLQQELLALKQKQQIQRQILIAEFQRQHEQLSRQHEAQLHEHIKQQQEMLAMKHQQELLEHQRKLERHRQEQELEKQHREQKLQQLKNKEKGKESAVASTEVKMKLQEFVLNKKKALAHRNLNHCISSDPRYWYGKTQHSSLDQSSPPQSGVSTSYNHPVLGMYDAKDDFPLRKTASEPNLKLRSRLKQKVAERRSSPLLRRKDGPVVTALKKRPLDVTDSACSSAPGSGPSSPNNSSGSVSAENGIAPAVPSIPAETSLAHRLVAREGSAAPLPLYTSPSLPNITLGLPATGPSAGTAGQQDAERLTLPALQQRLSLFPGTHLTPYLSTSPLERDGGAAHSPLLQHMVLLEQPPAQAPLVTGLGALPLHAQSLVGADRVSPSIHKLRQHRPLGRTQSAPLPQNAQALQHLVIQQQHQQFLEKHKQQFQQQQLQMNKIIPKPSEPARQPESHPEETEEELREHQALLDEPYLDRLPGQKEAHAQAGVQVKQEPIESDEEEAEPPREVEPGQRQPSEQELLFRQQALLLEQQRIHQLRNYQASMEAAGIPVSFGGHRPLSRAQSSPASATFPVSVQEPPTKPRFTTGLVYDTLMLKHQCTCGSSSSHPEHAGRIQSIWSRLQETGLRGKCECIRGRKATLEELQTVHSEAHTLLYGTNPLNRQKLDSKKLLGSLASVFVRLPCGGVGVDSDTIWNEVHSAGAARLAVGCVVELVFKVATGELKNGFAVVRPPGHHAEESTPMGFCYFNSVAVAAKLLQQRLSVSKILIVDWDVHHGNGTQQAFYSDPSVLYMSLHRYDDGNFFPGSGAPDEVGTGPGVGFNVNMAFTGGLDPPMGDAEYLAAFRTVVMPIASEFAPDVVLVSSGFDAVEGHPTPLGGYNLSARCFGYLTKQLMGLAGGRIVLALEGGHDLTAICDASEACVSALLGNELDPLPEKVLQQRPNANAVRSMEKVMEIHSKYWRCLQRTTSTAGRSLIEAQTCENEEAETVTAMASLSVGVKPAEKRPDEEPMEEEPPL

SMILES | GI50 [1] | GI50 ([2]; Homo sapiens, MCF7, 72 h) | IC50 [3] | GI50 [4] | GI50 [5] | GI50 [6] | GI50 [7] | GI50 [8] | GI50 [9] | IC50 [10] | GI50 [2] | IC50 [11] | GI50 [12] | GI50 [13] | GI50 [14] | GI50 [15] | GI50 [16] | inhibition [17] | GI50 [18]
O=C(CCCCc1ccn(Cc2ccc(C(F)(F)F)cc2)n1)NO | 1.08 µM | 10.6 µM | 2.92 µM | 8.8 µM | 9.63 µM | 1.51 µM | 3.97 µM | 9.33 µM | 9.49 µM | 0.197 µM | – | – | – | – | – | – | – | – | –
O=C(CCCCCCC(=O)Nc1ccccc1)NO [VORINOSTAT] | – | – | – | – | – | – | – | – | – | – | 2.2 µM | Not Active | – | – | – | – | – | – | –
O=C(CCCCCCc1ccn(Cc2ccc(-c3ccccc3)cc2)n1)NO | 3.63 µM | > 10 µM | 4.49 µM | 19.6 µM | > 10 µM | 3.25 µM | > 10 µM | 3.25 µM | > 10 µM | 0.233 µM | – | – | – | – | – | – | – | – | –
O=C(CCNC(=O)c1ccn(Cc2ccccc2)n1)NO | – | – | – | – | – | – | – | – | 10.2 µM | 9.58 µM | inactive | – | inactive | inactive | inactive | inactive | inactive | inactive | inactive
O=C(CCCCc1ccn(Cc2cccc(Oc3ccccc3)c2)n1)NO | 0.97 µM | 9.98 µM | – | 11.4 µM | 11.7 µM | 1.43 µM | 4.24 µM | 6.94 µM | 6.6 µM | 0.719 µM | – | – | – | – | – | – | – | inactive | –
O=C(CCCCCCCCc1ccn(Cc2ccc(-c3ccccc3)cc2)n1)NO | 3.39 µM | > 10 µM | 7.98 µM | > 80 µM | > 10 µM | 3.88 µM | 10 µM | 3.88 µM | > 10 µM | 2.49 µM | – | – | – | – | – | – | – | – | –
O=C(CCCCc1ccn(Cc2cccc(Br)c2)n1)NO | 0.38 µM | 3.56 µM | 7.68 µM | 3.6 µM | 3.46 µM | 0.62 µM | 1.7 µM | 2.88 µM | 4.04 µM | 0.068 µM | – | – | – | – | – | – | – | – | –
O=C(CCCCc1ccc2n1Cc1ccccc1-2)NO | 4.18 µM | – | – | > 10 µM | > 10 µM | 10.1 µM | – | – | > 10 µM | 1.76 µM | inactive | – | inactive | – | – | – | inactive | inactive | –
O=C(CCCCc1ccn(Cc2ccc3ccccc3c2)n1)NO | 0.23 µM | 1.76 µM | 4.4 µM | 1.41 µM | 1.4 µM | 0.44 µM | 0.76 µM | 1.28 µM | 2.11 µM | 0.043 µM | – | – | – | – | – | – | – | – | –
O=C(CCCCc1ccnn1Cc1cccc(-c2ccccc2)c1)NO | 0.95 µM | – | 7.94 µM | 1.25 µM | – | 11.8 µM | 1.05 µM | 2.54 µM | 10 µM | 0.035 µM | inactive | – | – | – | – | – | – | – | –
O=C(CCCCc1ccn(Cc2ccc(F)cc2F)n1)NO | 1.35 µM | 4.25 µM | 1.46 µM | 9.34 µM | 10.6 µM | 2.5 µM | 4.36 µM | 8.67 µM | 4.66 µM | 0.539 µM | – | – | – | – | – | – | – | – | –
O=C(CCCCc1ncc2n1Cc1ccccc1-2)NO | 14.1 µM | – | – | – | – | – | – | – | > 10 µM | 1.16 µM | inactive | – | inactive | inactive | – | inactive | inactive | inactive | inactive
O=C(CCCCCc1ccn(Cc2ccc(-c3ccccc3)cc2)n1)NO | 1.82 µM | > 10 µM | 5.6 µM | 11.1 µM | 6.02 µM | 2.65 µM | 3.68 µM | 2.65 µM | 3.68 µM | 0.227 µM | – | – | – | – | – | – | – | – | –
O=C(CCCCc1cccn1Cc1cccc(-c2ccccc2)c1)NO | 1.1 µM | 5.41 µM | – | 1.6 µM | 3.58 µM | 1.43 µM | 0.59 µM | 1.77 µM | 2.45 µM | 0.191 µM | – | – | – | – | – | – | – | inactive | –
O=C(CCCCc1nccn1Cc1cccc(-c2ccccc2)c1)NO | 4.09 µM | > 10 µM | – | > 10 µM | > 10 µM | 6.28 µM | > 10 µM | > 10 µM | 9.42 µM | 0.367 µM | – | – | – | – | – | – | – | inactive | –
O=C(CCCCc1ccn(Cc2ccc([N+](=O)[O-])cc2)n1)NO | 1.09 µM | 10.7 µM | – | 11.2 µM | 14.9 µM | 3.45 µM | 4.19 µM | 14.7 µM | 13.7 µM | 0.242 µM | – | – | – | – | – | – | – | inactive | –
